Records with an inconclusive call do not appear.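 How the source made its calls, unless noted: active means cell viability at or below a set limit in both duplicate runs, the limit being the all-compound median minus 4 SD (cut at about 23% in these data, passing the limit was not always enough); inconclusive means no clear call, values can overlap the other calls; inactive means the rest.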
Experiments:
[1] = OD615 S. cerevisiae growth inhibition, permissive medium, pilot counter-assay, permissive growth control for S. cerevisiae lifespan shortening project (AID 705;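 active means growth inhibition above 25% in both replicates, a cutoff set 3 SD above the mean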); conditions: OD615, 24 h, at 10 µM, hits give high values
In short: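 System – S. cerevisiae with engineered DeaD lifespan system · Buffer or medium – SC raffinose/galactose permissive medium · Schedule – cells pre-grown 4 h, then 24 h compound exposure, 30 °C humidified · Technique – culture turbidity as optical density at 615 nm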

[2] = Restrictive medium S. cerevisiae growth inhibition, OD615, pilot screen of yeast lifespan reduction project, restrictive growth control (AID 706;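 active means growth inhibition above a set limit, 3 SD over mean compound inhibition, in both replicates, cut at about 43% in these data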;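 further: modified DeaD lifespan yeast strain shifted to restrictive glucose medium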); conditions: OD615, 48 h, at 10 µM, hits give high values
In short: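 Material: engineered S. cerevisiae DeaD strain / Medium: glucose-based CSMM-D restrictive medium / Compound: single dose of 10 µM compound final, 0.25% DMSO / Timing: 4 h pre-incubation, 48 h exposure at 30 °C / Technique: OD615 absorbance reading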

[3] = viability gain of MRP-1-high H69AR cells under doxorubicin, pilot screen, MRP-1 activator project, CellTiter-Glo, duplicate (AID 807;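 active means viability increase at or above a cutoff of the median across tested compounds plus 3 SD, cut at about 8.5% in these data, passing the limit was not always enough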;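 further: compound pretreatment 18-22 h then 72 h combined with doxorubicin; 0% = doxorubicin alone and 100% = vehicle without doxorubicin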); conditions: H69AR viability with doxorubicin, CellTiter-Glo luminescence; at 10 µM; hits give high values
[4] = growth suppression of beta-catenin knockout HCT116, pilot screen, human colon tumor cells (AID 823); conditions: CellTiter-Glo, 60 h, at 10 µM, hits give low values;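 further: 0% = wells killed by 20 µM Hyamine and 100% = untreated DMSO cell wells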
[5] = growth suppression of PTEN-deleted HCT116, pilot screen, cell-based, HCT116 clonal line, CellTiter-Glo (AID 824;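 active means viability at or below 27.92% in each of two runs, the all-compound median minus 4 SD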;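 further: 0% = 20 µM Hyamine control and 100% = vehicle cell control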); conditions: 60 h, at 10 µM, hits give low values
[6] = inhibitors of the yeast RAM network, pilot screen, dse1pr::URA3 reporter, 5-FOA selection (AID 869;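 active means inhibition over a set limit, the all-compound mean plus 3 SD, in both replicate runs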;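 further: 0% = DMSO wells with no growth and 100% = 10 µM 1-NA-PP1 with full growth; RAM network block rescues cells from 5-FOA so hits raise OD615 growth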); conditions: S. cerevisiae dse1pr::URA3 5-FOA growth, OD615, 2 d; at 10 µM; hits give high values; strain carries analog-sensitive mutant Cbk1 kinase
[7] = RAM signaling pathway blockade in yeast – S. cerevisiae, Pdr1DBD-CYC8 efflux-inhibited sensitized strain, primary screen (AID 1298;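 active means RAM network inhibition above 8.4% in each of two replicates, 3 SD over the compound average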;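 further: 0% = DMSO untreated cells without growth and 100% = 10 µM 1-NA-PP1 full growth; higher means more yeast growth rescued from 5-FOA killing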); conditions: S. cerevisiae cbk1-as DSE1-URA3 strain, 5-FOA growth OD615, 2 d; at 50 µM; hits give high values

COC(=O)c1ccsc1NC(=O)c1ccc(Cl)s1
inactive: growth inhibition [1] -17.6% | growth inhibition [2] -27.1% | viability increase [3] -6.51% | viability [4] 94.7% | viability [5] 87.9% | inhibition [6] 3.58% | RAM network inhibition [7] 5.89%

O=C(NC1CCCCC1)N1CCCCCC1
inactive: growth inhibition [1] 1.12% | growth inhibition [2] -18% | viability increase [3] -0.52% | viability [4] 96.6% | viability [5] 97.5% | inhibition [6] 0.64% | RAM network inhibition [7] 3.56%

Cc1csc(NC(=O)C(CC(C)C)NS(=O)(=O)c2ccc3c(c2)oc(=O)n3C)n1 (configuration not stated)
inactive: growth inhibition [1] 2.94% | growth inhibition [2] -3.39% | viability increase [3] -0.77% | viability [4] 103% | viability [5] 106% | inhibition [6] 1.33% | RAM network inhibition [7] 2.74%

CN1CCN(c2cc(=O)n(C3CCCCC3)c(=O)[nH]2)CC1
inactive: growth inhibition [1] -17.5% | growth inhibition [2] -8.34% | viability increase [3] 0.57% | viability [4] 101% | viability [5] 103% | inhibition [6] 1.9% | RAM network inhibition [7] 1.26%

Cc1cc(C)n2nc(SCC#N)nc2n1
inactive: growth inhibition [1] -7.25% | growth inhibition [2] -4.04% | viability increase [3] -2.41% | viability [4] 95.4% | viability [5] 95.4% | inhibition [6] 0.2% | RAM network inhibition [7] 4.36%

COC(=O)C1Sc2[nH]c(=O)sc2C(c2ccc(Cl)cc2)C1C(=O)OC (configuration not stated)
inactive: growth inhibition [1] -14.8% | growth inhibition [2] -14.8% | viability increase [3] -5.67% | viability [4] 91.3% | viability [5] 88.7% | inhibition [6] 4.36% | RAM network inhibition [7] 2.45%

CCOC(=O)CC1C(=O)NCCN1C(=O)c1cc2c(=O)n3ccccc3nc2s1 (configuration not stated)
inactive: growth inhibition [1] -13.7% | growth inhibition [2] 0.575% | viability increase [3] 1.22% | viability [4] 95.3% | viability [5] 95.5% | inhibition [6] 1% | RAM network inhibition [7] 6.8%

COCCN1Cc2cccc(C(=O)NCc3cccnc3)c2C1=O
inactive: growth inhibition [1] 3.25% | growth inhibition [2] 10.2% | viability increase [3] 0.03% | viability [4] 111% | viability [5] 101% | inhibition [6] 3.75% | RAM network inhibition [7] 0.51%

CCC(=O)NCc1nc2ccccc2n1Cc1ccccc1F
inactive: growth inhibition [1] -7.37% | growth inhibition [2] -27% | viability increase [3] -0.04% | viability [4] 99.1% | viability [5] 99.2% | inhibition [6] 0.885% | RAM network inhibition [7] 2.45%

COc1ccc(-n2nc3c(c2NC(=O)C24CC5CC(CC(C5)C2)C4)CS(=O)C3)cc1 (configuration not stated)
inactive: growth inhibition [1] 1.36% | growth inhibition [2] 9.3% | viability increase [3] -0.78% | viability [4] 97.2% | viability [5] 93.5% | inhibition [6] -0.08% | RAM network inhibition [7] -1.31%

CCOC(=O)c1sc(NCCNc2nc(C)c(C(=O)OCC)s2)nc1C
inactive: growth inhibition [1] 2.36% | growth inhibition [2] -21.8% | viability increase [3] -3.12% | viability [4] 94.1% | viability [5] 89% | inhibition [6] 0.595% | RAM network inhibition [7] 5.86%

COc1ccc2c(c1)c(CCN1C(=O)c3ccccc3C1=O)cn2C(=O)c1ccco1
inactive: growth inhibition [1] -5.41% | growth inhibition [2] 0.45% | viability increase [3] -4.3% | viability [4] 85.7% | viability [5] 85.9% | inhibition [6] 2.02% | RAM network inhibition [7] 4.8%

Cc1ccc(-c2nn(C)c(=O)c3ccccc23)cc1S(=O)(=O)N1CCCC1
inactive: growth inhibition [1] -1.23% | growth inhibition [2] -6.2% | viability increase [3] -5.14% | viability [4] 49.8% | viability [5] 61% | inhibition [6] 0.01% | RAM network inhibition [7] 2.78%

Cn1c(=O)c2c(SCC(=O)NCc3ccco3)nc(CC(C)(C)C)nc2n(C)c1=O
inactive: growth inhibition [1] -3.79% | growth inhibition [2] -0.895% | viability increase [3] -4.81% | viability [4] 72.5% | viability [5] 70.6% | inhibition [6] 0.775% | RAM network inhibition [7] 5.97%

O=C(O)CC1(Cc2nc(-c3cccs3)no2)CCCC1
inactive: growth inhibition [1] 5.79% | growth inhibition [2] 0.06% | viability increase [3] 0.13% | viability [4] 96.1% | viability [5] 94.6% | inhibition [6] 0.35% | RAM network inhibition [7] -0.58%

CCOCCOC(=O)C1=C(C)N(C)C(=O)NC1c1ccccc1Cl (configuration not stated)
inactive: growth inhibition [1] 1.35% | growth inhibition [2] -7.18% | viability increase [3] -1.78% | viability [4] 101% | viability [5] 99.8% | inhibition [6] 0.375% | RAM network inhibition [7] 0.57%

CCCN(CCC)C(=O)c1ccc2c(c1)N(Cc1ccccc1)C(=O)CS2=O (configuration not stated)
inactive: growth inhibition [1] 2.79% | growth inhibition [2] -7.64% | viability increase [3] -2.62% | viability [4] 88.1% | viability [5] 83.4% | inhibition [6] 0.885% | RAM network inhibition [7] 1.55%

CCC(Sc1nncn1C)C(=O)Nc1nnc(-c2ccccc2Cl)s1 (configuration not stated)
inactive: growth inhibition [1] -3.46% | growth inhibition [2] 31.5% | viability increase [3] -0.85% | viability [4] 103% | viability [5] 92.5% | inhibition [6] 1.72% | RAM network inhibition [7] 2.58%

OCCOCCNc1ncnc2nc[nH]c12
inactive: growth inhibition [1] -8.26% | growth inhibition [2] -0.86% | viability increase [3] -0.43% | viability [4] 106% | viability [5] 101% | inhibition [6] 1.8% | RAM network inhibition [7] -0.28%

CCCCCSc1nc2c(c(=O)[nH]c(=O)n2C)n1C
inactive: growth inhibition [1] -12.6% | growth inhibition [2] -5.52% | viability increase [3] -2.27% | viability [4] 90.3% | viability [5] 79.6% | inhibition [6] 2.1% | RAM network inhibition [7] 0.68%

CCCCCn1c(=O)[nH]c2cc(C(=O)NCCCN3CCC(C)CC3)ccc2c1=O
inactive: growth inhibition [1] -6.26% | growth inhibition [2] 3.06% | viability increase [3] -6.38% | viability [4] 56.6% | viability [5] 61.9% | inhibition [6] 0.015% | RAM network inhibition [7] 3.34%

COc1ccccc1-c1cc(C(=O)N2CCCCC2)no1
inactive: growth inhibition [1] -6.35% | growth inhibition [2] 11.2% | viability increase [3] -0.55% | viability [4] 103% | viability [5] 93.2% | inhibition [6] 2.1% | RAM network inhibition [7] 4.18%

Cc1ccc(C(=O)NCCCC(=O)O)o1
inactive: growth inhibition [1] -6.95% | growth inhibition [2] -1.79% | viability increase [3] -2.22% | viability [4] 97.4% | viability [5] 96.9% | inhibition [6] 0.1% | RAM network inhibition [7] 5.07%

CCOC(=O)N1CCC(NC(=O)Cn2cc3c(n2)CCCC3)CC1
inactive: growth inhibition [1] -1.57% | growth inhibition [2] -0.65% | viability increase [3] -3.35% | viability [4] 107% | viability [5] 92.5% | inhibition [6] 2.6% | RAM network inhibition [7] 2.81%

CCCC(=O)C1=C(O)C(C(=O)OC)C(C)(C)CC1=Nc1ccncc1 (configuration not stated)
inactive: growth inhibition [1] 0.755% | growth inhibition [2] 9.75% | viability increase [3] -2.84% | viability [4] 96.7% | viability [5] 94.6% | inhibition [6] 0.73% | RAM network inhibition [7] 0.11%

Cc1[nH]nc2c1/C(=N\O)CC(C)(C)C2
inactive: growth inhibition [1] 12.7% | growth inhibition [2] -8.1% | viability increase [3] -2% | viability [4] 94.2% | viability [5] 98.1% | inhibition [6] 1.48% | RAM network inhibition [7] -1.33%

CCOC(=O)c1ccccc1NC(=O)Cn1cnc2c(nnn2-c2ccc(C)cc2)c1=O
inactive: growth inhibition [1] -7.68% | growth inhibition [2] 4.12% | viability increase [3] -4.32% | viability [4] 97% | viability [5] 88% | inhibition [6] 2.62% | RAM network inhibition [7] 3.5%

CN(CC(=O)N1CCCCCC1)S(=O)(=O)c1cccc2cccnc12
inactive: growth inhibition [1] -6.24% | growth inhibition [2] -27% | viability increase [3] -4.51% | viability [4] 101% | viability [5] 82% | inhibition [6] 2.14% | RAM network inhibition [7] -1.18%

C=CCn1c(=N)c(C(=O)NCCCOC)cc2c(=O)n3cccc(C)c3nc21
inactive: growth inhibition [1] 2.23% | growth inhibition [2] 0.115% | viability increase [3] -2.3% | viability [4] 83.8% | viability [5] 88.5% | inhibition [6] 0.4% | RAM network inhibition [7] -0.47%

O=C(CCS(=O)NCc1ccccc1)NCc1ccccc1 (configuration not stated)
inactive: growth inhibition [1] -7.98% | growth inhibition [2] -11.4% | viability increase [3] -2.13% | viability [4] 99.7% | viability [5] 99.9% | inhibition [6] 0.425% | RAM network inhibition [7] 1.51%

COc1ccc(NS(=O)(=O)c2ccc(OC)c(OC)c2)cc1OC
inactive: growth inhibition [1] -7.13% | growth inhibition [2] 4.59% | viability increase [3] 0.52% | viability [4] 92% | viability [5] 90.7% | inhibition [6] 0.335% | RAM network inhibition [7] 0%

Cc1occc1C(=O)Nc1nnc(-c2ccncc2)s1
inactive: growth inhibition [1] 4.81% | growth inhibition [2] 5.91% | viability increase [3] -0.28% | viability [4] 100% | viability [5] 104% | inhibition [6] 0.705% | RAM network inhibition [7] -1.3%

CC(C)N1CCc2c(sc(NC(=O)c3ccc(S(=O)(=O)N4CCOCC4)cc3)c2C#N)C1
inactive: growth inhibition [1] -4.83% | growth inhibition [2] -3.24% | viability increase [3] -2.2% | viability [4] 85.3% | viability [5] 86.3% | inhibition [6] 0.75% | RAM network inhibition [7] 1.3%

Cc1ccc2c(c1)c1c(n2CC(O)CNC(CO)(CO)CO)CCCC1 (configuration not stated)
inactive: growth inhibition [1] -2.98% | growth inhibition [2] -11.3% | viability increase [3] -1.14% | viability [4] 94.9% | viability [5] 90.8% | inhibition [6] 0.175% | RAM network inhibition [7] -0.57%

COc1cc(CN2CCN(CCOCCO)CC2)cc(OC)c1OC
inactive: growth inhibition [1] -9.5% | growth inhibition [2] -8.52% | viability increase [3] 0.51% | viability [4] 94.5% | viability [5] 96.8% | inhibition [6] 1.11% | RAM network inhibition [7] 4.96%

O=C(CC(c1ccccc1)c1ccccc1O)NCCN1CCOCC1 (configuration not stated)
inactive: growth inhibition [1] 0.155% | growth inhibition [2] -2.5% | viability increase [3] -2.74% | viability [4] 102% | viability [5] 95.6% | inhibition [6] 3.25% | RAM network inhibition [7] 2.36%
